Activity calls are given as the source filed them.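 Rule for the calls, unless noted: active = potentiation averaged over duplicate wells exceeding buffer-only control mean by more than 3 SD; inactive = the rest.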
Assays:
[1] = nonspecific flux increase, KCNQ1-free cells – parental CHO cells, counter-screen for KCNQ1 potentiator project (AID 493006;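 active = duplicate-averaged activation above buffer control mean plus 5 SD of those controls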;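 for activation: fluorescence ratio of max minus min over baseline after K+ and Tl+ depolarization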); conditions: parental CHO-K1 cells, FluxOR thallium flux, at 10 µM; stronger effect = higher value
Outline: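 Benchmarks – buffer and R-L3 controls · Assay system – untransfected host CHO-K1 cells with FluxOR thallium dye · Measure – fluorescence change ratio scaled 0% buffer, 100% R-L3 · Technique – kinetic thallium-flux fluorescence · Timing – overnight 37 °C plating, 90 min RT dye, 20 min compound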

[2] = biological target: Potassium voltage-gated channel subfamily KQT member 1 (Homo sapiens) (UniProt P51787); assay: enhancement of KCNQ1 channel thallium flux – FluxOR thallium flux, CHO cells, duplicates, confirmation (AID 493007); conditions: KCNQ1 cell line, FluxOR thallium flux fluorescence, at 10 µM; stronger effect = higher value, % of reference activator effect, buffer zero;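 for outcome: cells depolarized by a potassium plus thallium sulfate stimulus after compound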
Outline: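 Material: CHO cells stably expressing the KCNQ1 potassium channel / Times: dye 90 min then compound 20 min, both at room temperature / Detection: kinetic thallium influx fluorescence with FluxOR dye, 10 s baseline, 110 s post-stimulus / Benchmarks: buffer-only wells as 0% and R-L3 activator as 100% / Replicates: each compound tested in duplicate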

[3] = biological target: Potassium voltage-gated channel subfamily KQT member 2 (Rattus norvegicus) (UniProt O88943); assay: KCNQ2 thallium flux enhancement – KCNQ2-CHO-K1 cells, selectivity assay for KCNQ1 potentiator project (AID 493009;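 active = mean duplicate potentiation above the buffer control mean plus 5 SD of buffer wells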;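 note: assay conditions were tuned for KCNQ1 rather than KCNQ2 modulators; signal is max minus min fluorescence divided by baseline after thallium stimulus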); conditions: FluxOR thallium flux fluorescence, at 10 µM; stronger effect = higher value, scaled: buffer 0, activator control 100
[4] = biological target: Potassium voltage-gated channel subfamily KQT member 1 (Homo sapiens) (UniProt P51787); assay: KCNQ1 activators by electrophysiology – IonWorks patch clamp, KCNQ1-CHO cells, orthogonal assay for KCNQ1 potentiator project, confirmation (AID 493184;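 active = current rise at least 3 SD above the untreated control mean in each of two repeat wells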); conditions: automated patch clamp current, at 10 µM; stronger effect = higher value
Outline: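 Probe or stimulus: depolarizing pulse to +40 mV from -90 mV; Material: CHO cells carrying KCNQ1; Compound: one dose, 10 µM final; Signal: automated voltage clamp, amphotericin B perforated patch; Read-out basis: percent current increase versus pre-compound level; Buffer or medium: pH 7.4 external bath; Replication: duplicates.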

Chain of Potassium voltage-gated channel subfamily KQT member 1 (Homo sapiens) (P51787 whole entry, looked up): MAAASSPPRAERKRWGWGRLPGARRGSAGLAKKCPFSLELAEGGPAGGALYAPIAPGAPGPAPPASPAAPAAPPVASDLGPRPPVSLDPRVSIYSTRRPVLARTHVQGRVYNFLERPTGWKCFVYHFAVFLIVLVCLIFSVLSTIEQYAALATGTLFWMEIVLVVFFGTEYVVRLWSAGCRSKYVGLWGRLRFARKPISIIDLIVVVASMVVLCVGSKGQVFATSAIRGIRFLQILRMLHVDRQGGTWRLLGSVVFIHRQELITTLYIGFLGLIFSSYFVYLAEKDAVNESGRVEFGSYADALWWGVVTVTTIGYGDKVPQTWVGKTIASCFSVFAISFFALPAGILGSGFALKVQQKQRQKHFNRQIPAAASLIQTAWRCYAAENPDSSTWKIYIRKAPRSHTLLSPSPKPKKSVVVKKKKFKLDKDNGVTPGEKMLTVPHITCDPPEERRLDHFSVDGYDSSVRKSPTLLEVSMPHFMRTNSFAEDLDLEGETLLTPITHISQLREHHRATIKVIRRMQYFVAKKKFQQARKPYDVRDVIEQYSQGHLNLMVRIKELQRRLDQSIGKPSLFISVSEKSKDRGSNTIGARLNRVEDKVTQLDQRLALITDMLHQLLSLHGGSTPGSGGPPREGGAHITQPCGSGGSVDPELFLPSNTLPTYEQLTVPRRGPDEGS
Chain of Potassium voltage-gated channel subfamily KQT member 2 (Rattus norvegicus) (O88943 whole entry, looked up): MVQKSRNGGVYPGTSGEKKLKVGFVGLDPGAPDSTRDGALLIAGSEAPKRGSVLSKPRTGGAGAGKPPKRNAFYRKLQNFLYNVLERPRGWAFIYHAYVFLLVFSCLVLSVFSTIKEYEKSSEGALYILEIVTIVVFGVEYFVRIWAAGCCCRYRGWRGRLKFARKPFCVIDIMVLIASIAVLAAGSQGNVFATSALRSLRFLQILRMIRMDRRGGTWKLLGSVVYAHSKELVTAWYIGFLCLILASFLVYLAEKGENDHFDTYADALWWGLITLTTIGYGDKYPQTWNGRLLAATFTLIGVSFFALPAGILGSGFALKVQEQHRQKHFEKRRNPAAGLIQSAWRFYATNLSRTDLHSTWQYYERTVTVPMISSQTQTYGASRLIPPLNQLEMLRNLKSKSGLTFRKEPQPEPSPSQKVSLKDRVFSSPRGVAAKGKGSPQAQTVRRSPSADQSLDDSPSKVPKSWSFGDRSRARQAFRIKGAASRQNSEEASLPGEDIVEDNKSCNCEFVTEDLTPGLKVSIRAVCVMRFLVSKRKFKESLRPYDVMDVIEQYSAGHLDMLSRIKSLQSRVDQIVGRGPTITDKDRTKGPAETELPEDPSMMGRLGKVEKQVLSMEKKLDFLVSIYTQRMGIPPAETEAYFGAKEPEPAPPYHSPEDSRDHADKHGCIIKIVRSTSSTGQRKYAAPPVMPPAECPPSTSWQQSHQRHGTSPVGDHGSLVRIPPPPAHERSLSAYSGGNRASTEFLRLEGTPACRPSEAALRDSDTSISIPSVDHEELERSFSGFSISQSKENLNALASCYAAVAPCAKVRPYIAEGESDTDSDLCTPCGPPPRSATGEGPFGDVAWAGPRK

| Structure (SMILES) | outcome [1] | outcome [2] | outcome [3] | outcome [4] | potentiation [2] | potentiation [3] | activation [1] |
| --- | --- | --- | --- | --- | --- | --- | --- |
| CN(C)CC(CCCCC(CN(C)C)C(=O)c1ccccc1)C(=O)c1ccccc1 (configuration not stated) | inactive | inactive | inactive | inactive | – | – | – |
| Cc1cccc(NC(=S)N/N=C(\c2ccccc2)C(C)C)c1 | inactive | – | – | inactive | 32% (active) | 152% (active) | – |
| COc1ccc(CCN=C(N)NS(=O)(=O)c2ccc(F)cc2)cc1OC | inactive | inactive | inactive | inactive | – | – | – |
| COC(=O)C1CCCN1C(=O)COc1ccc(Br)cc1Cl (configuration not stated) | – | – | – | inactive | 48.5% (active) | 198% (active) | 206% (active) |
| CCCN1C(=O)/C(=C/c2ccc(C)s2)NC1=S | – | – | – | inactive | 194% (active) | 412% (active) | 395% (active) |
| C=CCn1c(O)c(N=NC(=S)Nc2cccc(C)c2)c2ccccc21 | – | – | – | inactive | 77% (active) | 286% (active) | 225% (active) |
| CCc1nnc(NC(=O)CCC(=O)N2CCN(C3CCCCC3)CC2)s1 | inactive | inactive | inactive | inactive | – | – | – |
| COCCCN=C1NN=C(c2cc(C)n(-c3ccccc3F)c2C)CS1 | inactive | inactive | inactive | inactive | – | – | – |
| CCc1ccc(NC(=O)C(=O)NNC(=O)COc2cccc(OC)c2)cc1 | – | – | – | inactive | 76% (active) | 251% (active) | 164% (active) |
| Oc1c(N=NC(=S)Nc2ccccc2F)c2ccccc2n1Cc1ccccc1 | – | – | – | inactive | 49% (active) | 183% (active) | 143% (active) |
| Cc1ccc(-c2csc(NC(=S)NC(=O)c3ccco3)n2)cc1 | – | – | – | inactive | 71% (active) | 164% (active) | 180% (active) |
| Cc1ccc(Cl)cc1NC(=S)N/N=C/c1cccc2ccccc12 | inactive | – | inactive | inactive | 32% (active) | – | – |
| NC(=O)c1cccc(N=Cc2cc(Cl)cc(Cl)c2O)c1 | – | – | – | inactive | 25% (active) | 154% (active) | 178% (active) |
| CCOC(=O)Cc1csc(NC(=O)CSc2nnnn2-c2ccc(C)cc2C)n1 | inactive | inactive | inactive | inactive | – | – | – |
| COc1ccc(C(=O)O/N=C(\N)Cc2ccc(Cl)cc2Cl)cc1OC | inactive | inactive | inactive | inactive | – | – | – |
| CC(=O)OCC(=O)[C@@]1(OC(C)=O)[C@@H](C)C[C@H]2[C@@H]3C[C@H](F)C4=CC(=O)C=C[C@]4(C)[C@@]3(F)[C@@H](O)C[C@@]21C | inactive | inactive | inactive | inactive | – | – | – |
| O=C(CCN1CCc2ccccc2CC1)c1ccc2c(c1)OCCO2 | – | – | – | inactive | 38% (active) | 176% (active) | 150% (active) |
| COc1ccc(Cc2nnc(NC(=O)C3CC(=O)N(c4ccccc4)C3)s2)cc1OC (configuration not stated) | inactive | inactive | inactive | inactive | – | – | – |
